# The source made the active and inactive calls. The rule behind the calls is not given here.
# What was measured:
# [1] = Inhibition of [3H]DAMGO binding to Opioid receptor mu 1
# In short: (§1)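 Membranes from cells expressing the receptor, homogenized and washed in Tris, resuspended in 50 mM Tris pH 7.5. Incubated 60–120 min at 25 °C with [3H]DAMGO (mu), [3H]DPDPE (delta) or [3H]U69593 (kappa), about 15–30 μg protein. Filtration on glass fiber filters, scintillation counting. IC50 from at least six test concentrations; Ki by Cheng–Prusoff.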
# [2] = Inhibition of [3H]DPDPE binding to Opioid receptor delta 1; in short: as §1
# [3] = Stimulation of [35S]GTP-gamma-S, binding at Opioid receptor kappa 1; not active; format: functional
# In short: (§2)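 Membranes from cells expressing the receptor, washed and resuspended in 20 mM Hepes, 10 mM MgCl2, 100 mM NaCl, pH 7.4. 8–15 μg protein incubated 60 min at 25 °C with 50 pM [35S]GTP-γ-S, 10 μM GDP and test compound. Bound label collected on glass fiber filters and counted; EC50 for stimulation of binding.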
# [4] = Stimulation of [35S]GTP-gamma-S, binding at Opioid receptor mu1; not active; format: functional; in short: as §2
# [5] = Maximum efficacy for [35S]GTP-gamma-S, binding to mu opioid receptor; not active; format: functional; in short: as §2
# [6] = Maximum efficacy for [35S]GTP-gamma-S, binding to Opioid receptor kappa 1; not active; format: functional; in short: as §2
# [7] = Maximum efficacy for [35S]GTP-gamma-S, binding to Opioid receptor delta 1; format: functional; in short: as §2
# [8] = Inhibition of [3H]U-69593 binding to Opioid receptor kappa 1; in short: as §1
# [9] = Maximum efficacy for [35S]GTP-gamma-S, binding to Opioid receptor kappa 1; format: functional; in short: as §2
# [10] = Maximum efficacy for [35S]GTP-gamma-S, binding to Opioid receptor mu 1; format: functional; in short: as §2
# [11] = Maximum efficacy for [35S]GTP-gamma-S, binding to Opioid receptor kappa 1; no activity; format: functional; in short: as §2
# [12] = Stimulation of [35S]GTP-gamma-S, binding at Opioid receptor kappa; no activity; format: functional; in short: as §2
smiles,measurement,setting,value
COc1ccc2c3c1O[C@H]1C(SC4OC(C(=O)O)C(OC(C)=O)C(OC(C)=O)C4OC(C)=O)C=C[C@H]4[C@@H](C2)N(C)CC[C@]314 (stereo partly drawn),Ki,[1],463 µM
same,Ki,[2],2680 µM
same,EC50,[3],Not Active
same,EC50,[4],Not Active
same,Emax,[5],inactive
same,Emax,[6],inactive
same,Emax,[7],44.2
same,Ki,[8],> 10000 µM
COC(=O)C1OC(SC2C=C[C@H]3[C@H]4Cc5ccc(O)c6c5[C@@]3(CCN4C)[C@H]2O6)C(OC(C)=O)C(OC(C)=O)C1OC(C)=O (stereo partly drawn),Ki,[1],5.4 µM
same,Ki,[2],15.6 µM
same,Emax,[9],23.5
same,Emax,[10],88.3
same,Emax,[7],104
same,Ki,[8],11 µM
COC(=O)C1OC(SC2C=C[C@H]3[C@H]4Cc5ccc(OC)c6c5[C@@]3(CCN4C)[C@H]2O6)C(OC(C)=O)C(OC(C)=O)C1OC(C)=O (stereo partly drawn),Ki,[1],64 µM
same,Ki,[2],438 µM
same,Emax,[9],24.3
same,Emax,[10],19.3
same,Emax,[7],64.3
same,Ki,[8],499 µM
CN1CC[C@]23c4c5ccc(O)c4O[C@H]2[C@@H](O[C@@H]2O[C@H](C(=O)O)[C@@H](O)[C@H](O)[C@H]2O)C=C[C@H]3[C@H]1C5 [MORPHINE GLUCURONIDE],Ki,[1],12.9 µM
same,Ki,[2],170 µM
same,Emax,[11],inactive
same,Emax,[10],45
same,Emax,[7],80
same,Ki,[8],4060 µM
CC(=O)OCC1OC(SC2C=C[C@H]3[C@H]4Cc5ccc(O)c6c5[C@@]3(CCN4C)[C@H]2O6)C(OC(C)=O)C(OC(C)=O)C1OC(C)=O (stereo in doubt; 5e) [listing 1 of 2 here],Ki,[2],19.5 µM
same,Ki,[8],2970 µM
CC(=O)OC1C(CO)OC(SC2C=C[C@H]3[C@H]4Cc5ccc(O)c6c5[C@@]3(CCN4C)[C@H]2O6)C(OC(C)=O)C1OC(C)=O (stereo partly drawn),Ki,[1],5.4 µM
same,Ki,[2],56.2 µM
same,Emax,[9],42.5
same,Emax,[10],64.5
same,Emax,[7],51.5
same,Ki,[8],136 µM
CC(=O)OC1C(SC2C=C[C@H]3[C@H]4Cc5ccc(O)c6c5[C@@]3(CCN4C)[C@H]2O6)OC(C(=O)O)C(OC(C)=O)C1OC(C)=O (stereo partly drawn),Ki,[1],8.7 µM
same,Ki,[2],31.4 µM
same,EC50,[3],Not Active
same,Emax,[6],inactive
same,Emax,[10],46.6
same,Emax,[7],78.7
same,Ki,[8],288 µM
CC(=O)OCC1OC(SC2C=C[C@H]3[C@H]4Cc5ccc(O)c6c5[C@@]3(CCN4C)[C@H]2O6)C(OC(C)=O)C(OC(C)=O)C1OC(C)=O (stereo in doubt; 5e) [listing 2 of 2 here],Emax,[9],26.5
same,Emax,[10],76
same,Emax,[7],45.5
COC(=O)C1OC(SC2C=C[C@H]3[C@H]4Cc5ccc(OC(C)=O)c6c5[C@@]3(CCN4C)[C@H]2O6)C(OC(C)=O)C(OC(C)=O)C1OC(C)=O (stereo partly drawn),Ki,[1],100 µM
same,Ki,[2],528 µM
same,EC50,[12],Not Active
same,Emax,[11],inactive
same,Emax,[10],37.8
same,Emax,[7],46.8
same,Ki,[8],189 µM
CC(=O)OCC1OC(SC2C=C[C@H]3[C@H]4Cc5ccc(OC(C)=O)c6c5[C@@]3(CCN4C)[C@H]2O6)C(OC(C)=O)C(OC(C)=O)C1OC(C)=O (stereo partly drawn),Ki,[1],305 µM
same,Ki,[2],762 µM
same,Emax,[9],36.9
same,Emax,[10],44.1
same,Emax,[7],39.3
same,Ki,[8],1390 µM
CN1CC[C@]23c4c5ccc(O)c4O[C@H]2[C@@H](O)C=C[C@H]3[C@H]1C5,Emax,[10],93

# Source: ChEMBL document CHEMBL1138838, “Design, chemical synthesis, and biological evaluation of thiosaccharide analogues of morphine- and codeine-6-glucuronide” (J Med Chem, 2004)
